The species entered for series [1] is Homo sapiens. The series is described as follows: Selectivity ratio of IC50 for recombinant human GST tagged mTOR (1360 to 2549 residues) expressed in baculovirus expression system to IC50 for human full length p110alpha (1 to 1068 residues) expressed in baculovirus-infected Sf21 cells. The procedure, abridged: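 mTOR activity measured by LanthaScreen assay. PI3K-α activity measured by ADP Hunter Plus (ADP accumulation, fluorescence ex 544/em 580 nm), normalized to no-compound control and fitted to a sigmoid dose-response curve. IC50s are the average of two independent experiments. Ratio is mTOR IC50 over PI3K-α IC50.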

The nature of series [2]: Inhibition of PI3K/mTOR in human U2OS cells assessed as inhibition of AKT1 phosphorylation at Ser473 residue by C-ELISA. It counts as cell-based. The procedure, abridged:
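U2OS osteosarcoma cells grown in 0.1% FBS and serum-stimulated. Endogenous phospho-AKT1 Ser473 quantified by cell-based ELISA with chemiluminescent substrate. Signal plotted against inhibitor concentration and fitted to a sigmoid dose-response curve.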

Series [3] is described as follows: Half life in BALB/c mouse at 5 mg/kg, iv measured for 8 hrs. It counts as ADME, organism-based. Particulars: in vivo. The procedure, abridged: (§1)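 BALB/c mice dosed I.V. or P.O. at the stated dose; plasma levels followed for 8 h. Parameters from noncompartmental analysis: AUC (h.ng/ml), T1/2 (h), Cl (L/h/Kg), Vd (L/Kg), Cmax (ng/ml), Tmax (h).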
The nature of series [4]: Cmax in BALB/c mouse at 10 mg/kg, po measured for 8 hrs. It counts as ADME, organism-based. On the set-up: route oral, dose 10 mg/kg, time 8 hrs. Conditions: in vivo. The procedure, abridged:
as §1

A short description of series [5]: Tmax in BALB/c mouse at 10 mg/kg, po measured for 8 hrs. It counts as ADME, organism-based. Particulars: in vivo. The procedure, abridged:
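Dosing in BALB-C mice intravenously or orally, with plasma sampled over 8 h. Parameters (AUC, T1/2, Cl, Vd, Cmax, Tmax) come from a noncompartmental model. Units: AUC h.ng/ml, Vd L/Kg, Cmax ng/ml, Tmax h.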

The subject of a further series is MCF7. The series is described as follows: Growth inhibition of human MCF7 cells harboring mutated p110alpha measured after 72 hrs by Cell titre Glo-luminiscence cell viability assay. The format is functional. The procedure, abridged: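 Cells harvested just before confluency and seeded at 4,000 cells/well, then left 24 h before dosing. Serial dilutions from 10 mM DMSO stocks, final DMSO ≤0.5%, each concentration in duplicate.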

Another series deals with Cytochrome P450 3A4 (Homo sapiens, UniProt P08684). The experiment in a line: Inhibition of CYP3A4 (unknown origin) using Luciferin-PPXE as substrate at 10 uM preincubated with enzyme and substrate for 5 mins followed by addition of NADPH regeneration system and measured after 60 mins by luminescence method. It counts as ADME. The procedure, abridged: (§2)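 P450-Glo luminescence assays with these substrates: Luciferin-ME (CYP1A2), Luciferin-PPXE (CYP3A4), Luciferin-H (CYP2C9), LuciferinH-EG (CYP2C19), Luciferin-ME-EG (CYP2D6). Compounds run in 1/3 serial dilutions from 10 µM in 0.5% DMSO with enzyme and substrate. After 5 min preincubation, NADPH regeneration reagent added; 60 min at 37 °C, then detection reagent for 30 min. Background subtracted.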

Series [6] can be described thus: Inhibition of PI3K/mTOR in human MCF7 cells assessed as reduction of AKT phosphorylation at Ser473 residue measured after 3 hrs by western blot assay. It counts as cell-based. Particulars: MCF7, 3 h. In outline:
(§3)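 MCF7 cells treated for 3 h across a dose range, washed and lysed with phosphatase and protease inhibitors. Lysates run on 10% SDS-PAGE and blotted, antibodies incubated overnight at 4 °C.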

A further series deals with Cytochrome P450 2D6 (Homo sapiens, UniProt P10635). The series is described as follows: Inhibition of CYP2D6 (unknown origin) using Luciferin-ME-EG as substrate at 10 uM preincubated with enzyme and substrate for 5 mins followed by addition of NADPH regeneration system and measured after 60 mins by luminescence method. It counts as ADME. In outline:
as §2

A short description of series [7]: Oral bioavailability in BALB/c mouse at 10 mg/kg measured for 8 hrs. It counts as ADME, organism-based. Particulars: in vivo. In outline: as §1
Series [8] concerns the target PI3-kinase p110-alpha/p85-alpha (Homo sapiens, UniProt P42336). The series is described as follows: Inhibition of human p110alpha/p85alpha using PIP2 as substrate in presence of ATP measured by HTRF assay. It counts as protein-complex assay.
The species named for series [9] is Homo sapiens. The experiment in a line: Selectivity ratio of Ki for human p110delta/p85alpha to Ki for human p110alpha/p85alpha using PIP2 as substrate in presence of ATP. In outline: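 Ki from a PI3-kinase HTRF assay run per manufacturer. Enzyme levels: p110α/p85α and p110δ/p85α 100 pM, p110β/p85α 500 pM, p110γ 4 nM. ATP at 50× KM: 200 μM (α, δ), 250 μM (β), 100 μM (γ). PIP2 10 μM. Activity normalized to no-compound control. Ratio is the isoform Ki over the α Ki.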

The nature of series [10]: AUC(infinity) in BALB/c mouse at 10 mg/kg, po measured for 8 hrs. Conditions: in vivo. It counts as ADME, organism-based. Also noted: route oral, time 8 hrs, dose 10 mg/kg. The procedure, abridged: as §1
Series [11] concerns the target Serine/threonine-protein kinase mTOR (Homo sapiens, UniProt P42345). The experiment in a line: Inhibition of recombinant human GST tagged mTOR (1360 to 2549 residues) expressed in baculovirus expression system measured by LanthaScreen assay. The procedure, abridged:
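mTOR inhibition measured by LanthaScreen assay; IC50 values average two independent experiments.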

Series [12] can be described thus: Inhibition of p110alpha E545K mutant/p85alpha (unknown origin) using PIP2:3PS lipid kinase as substrate in presence of ATP measured by ADP-Glo lipid kinase assay. Also noted: species or system Homo sapiens. The procedure, abridged: (§4)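 Lipid kinase assay with PIP2:3PS substrate held at 3.25 µM. Activity normalized to no-compound control for each enzyme and fitted to a variable-slope sigmoidal dose-response curve.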

For series [13], the target named is PI3-kinase p110-alpha/p85-alpha (Homo sapiens, UniProt P42336, E542K). The experiment in a line: Inhibition of p110alpha E542K mutant/p85alpha (unknown origin) using PIP2:3PS lipid kinase as substrate in presence of ATP measured by ADP-Glo lipid kinase assay. It counts as protein-complex assay. The procedure, abridged: as §4
The nature of series [14]: Clearance in BALB/c mouse at 5 mg/kg, iv measured for 8 hrs. It counts as ADME, organism-based. Particulars: in vivo. In outline:
as §1

Series [15] is described as follows: Metabolic stability in human liver microsomes assessed as parent compound remaining in presence of NADPH regenerating system at 0.5 uM measured after 15 mins by LC-MS/MS analysis. Conditions: read-out: Stabilty. The format is ADME, Microsome. The procedure, abridged:
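Human, mouse or rat liver microsomes at 0.5 mg/ml protein with compound at 0.5 µM and NADPH-regenerating system, 37 °C with shaking. Control wells contain 0.1 M potassium phosphate instead of the regenerating system. Reaction stopped with acetonitrile/0.1% formic acid, centrifuged, supernatant analyzed by LC-MS/MS. Result is percent parent compound remaining.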

A short description of series [16]: Inhibition of PI3K/mTOR in human MCF7 cells assessed as reduction of AKT phosphorylation at Thr308 residue measured after 3 hrs by western blot assay. The format is cell-based. Conditions: MCF7, 3 h. The procedure, abridged:
as §3

Series [17] addresses PI3-kinase p110-alpha/p85-alpha (Homo sapiens, UniProt P42336, H1047R). The series is described as follows: Inhibition of p110alpha H1047R mutant/p85alpha (unknown origin) using PIP2:3PS lipid kinase as substrate in presence of ATP measured by ADP-Glo lipid kinase assay. It counts as protein-complex assay. In outline: as §4
A short description of series [18]: Inhibition of PI3K/mTOR in human MCF7 cells assessed as reduction of S6 phosphorylation at Ser235/236 residue measured after 3 hrs by western blot assay. The format is cell-based. Conditions: MCF7, 3 h. The procedure, abridged:
as §3

Sequence of Cytochrome P450 2D6 (P10635 whole entry): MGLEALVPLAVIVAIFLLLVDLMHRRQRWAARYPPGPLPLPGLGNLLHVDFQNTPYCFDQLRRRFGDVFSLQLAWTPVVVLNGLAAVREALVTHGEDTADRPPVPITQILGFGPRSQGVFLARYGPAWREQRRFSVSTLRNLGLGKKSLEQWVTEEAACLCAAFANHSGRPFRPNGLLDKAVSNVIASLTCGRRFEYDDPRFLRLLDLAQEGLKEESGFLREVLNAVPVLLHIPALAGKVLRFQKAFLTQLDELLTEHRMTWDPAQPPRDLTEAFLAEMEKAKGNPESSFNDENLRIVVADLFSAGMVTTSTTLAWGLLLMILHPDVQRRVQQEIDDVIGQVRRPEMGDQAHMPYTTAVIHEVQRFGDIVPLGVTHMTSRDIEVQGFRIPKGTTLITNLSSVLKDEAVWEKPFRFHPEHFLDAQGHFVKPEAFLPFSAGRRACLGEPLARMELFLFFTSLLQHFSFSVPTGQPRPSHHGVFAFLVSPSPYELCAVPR
Sequence of PI3-kinase p110-alpha/p85-alpha (Homo sapiens, UniProt P42336, H1047R) (P42336 whole entry H1047R, looked up): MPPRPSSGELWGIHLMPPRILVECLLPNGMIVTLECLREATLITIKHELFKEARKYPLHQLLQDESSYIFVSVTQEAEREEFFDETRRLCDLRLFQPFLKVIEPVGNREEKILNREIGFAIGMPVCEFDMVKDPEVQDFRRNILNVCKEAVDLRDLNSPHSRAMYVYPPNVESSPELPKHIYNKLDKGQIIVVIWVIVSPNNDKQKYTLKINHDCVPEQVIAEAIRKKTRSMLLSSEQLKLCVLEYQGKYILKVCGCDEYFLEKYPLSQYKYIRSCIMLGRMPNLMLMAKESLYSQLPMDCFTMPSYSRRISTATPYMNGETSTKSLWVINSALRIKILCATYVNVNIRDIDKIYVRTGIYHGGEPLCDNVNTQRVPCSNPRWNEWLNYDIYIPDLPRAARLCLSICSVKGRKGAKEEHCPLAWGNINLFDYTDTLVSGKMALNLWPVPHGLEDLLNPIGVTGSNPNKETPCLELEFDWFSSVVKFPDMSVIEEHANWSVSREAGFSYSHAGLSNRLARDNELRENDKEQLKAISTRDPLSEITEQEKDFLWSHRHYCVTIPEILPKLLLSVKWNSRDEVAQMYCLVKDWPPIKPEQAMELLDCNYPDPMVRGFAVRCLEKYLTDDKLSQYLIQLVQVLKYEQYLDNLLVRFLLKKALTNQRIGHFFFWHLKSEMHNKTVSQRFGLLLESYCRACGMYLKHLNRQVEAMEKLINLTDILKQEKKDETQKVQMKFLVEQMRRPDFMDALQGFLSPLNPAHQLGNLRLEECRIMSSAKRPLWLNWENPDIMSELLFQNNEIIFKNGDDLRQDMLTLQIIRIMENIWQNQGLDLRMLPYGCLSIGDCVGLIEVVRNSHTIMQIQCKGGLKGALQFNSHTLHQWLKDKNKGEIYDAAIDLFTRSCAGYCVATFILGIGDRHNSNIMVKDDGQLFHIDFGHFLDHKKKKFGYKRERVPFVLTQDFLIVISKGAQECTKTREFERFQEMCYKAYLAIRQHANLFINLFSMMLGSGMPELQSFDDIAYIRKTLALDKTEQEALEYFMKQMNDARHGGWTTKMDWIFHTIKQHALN
Sequence of PI3-kinase p110-alpha/p85-alpha (Homo sapiens, UniProt P42336, E542K) (P42336 whole entry E542K, looked up): as the sequence (P42336 whole entry H1047R, looked up) above, with E542K, R1047H counted along it
Sequence of PI3-kinase p110-alpha/p85-alpha (Homo sapiens, UniProt P42336) (P27986 whole entry, canonical isoform): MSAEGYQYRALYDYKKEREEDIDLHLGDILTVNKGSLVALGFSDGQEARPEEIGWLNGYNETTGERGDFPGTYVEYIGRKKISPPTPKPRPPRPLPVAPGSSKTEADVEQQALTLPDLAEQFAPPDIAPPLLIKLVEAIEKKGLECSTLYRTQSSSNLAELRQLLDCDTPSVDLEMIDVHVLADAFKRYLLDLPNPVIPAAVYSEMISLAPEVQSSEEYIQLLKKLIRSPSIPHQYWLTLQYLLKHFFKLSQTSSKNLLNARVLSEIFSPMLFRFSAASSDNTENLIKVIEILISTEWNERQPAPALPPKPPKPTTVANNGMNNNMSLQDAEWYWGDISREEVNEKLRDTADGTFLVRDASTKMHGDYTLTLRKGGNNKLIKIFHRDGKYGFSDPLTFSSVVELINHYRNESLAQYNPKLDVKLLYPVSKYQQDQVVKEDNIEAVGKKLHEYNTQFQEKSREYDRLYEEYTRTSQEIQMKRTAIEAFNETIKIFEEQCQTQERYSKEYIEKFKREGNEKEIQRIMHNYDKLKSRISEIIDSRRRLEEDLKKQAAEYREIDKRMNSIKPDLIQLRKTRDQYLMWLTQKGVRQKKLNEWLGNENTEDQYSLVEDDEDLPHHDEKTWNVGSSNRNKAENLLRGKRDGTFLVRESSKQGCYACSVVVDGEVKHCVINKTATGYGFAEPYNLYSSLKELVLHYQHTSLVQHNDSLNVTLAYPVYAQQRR
Sequence of PI3-kinase p110-alpha/p85-alpha (Homo sapiens, UniProt P42336) (P42336 whole entry, canonical isoform): as the sequence (P42336 whole entry H1047R, looked up) above, with R1047H counted along it
Sequence of Cytochrome P450 3A4 (P08684 whole entry): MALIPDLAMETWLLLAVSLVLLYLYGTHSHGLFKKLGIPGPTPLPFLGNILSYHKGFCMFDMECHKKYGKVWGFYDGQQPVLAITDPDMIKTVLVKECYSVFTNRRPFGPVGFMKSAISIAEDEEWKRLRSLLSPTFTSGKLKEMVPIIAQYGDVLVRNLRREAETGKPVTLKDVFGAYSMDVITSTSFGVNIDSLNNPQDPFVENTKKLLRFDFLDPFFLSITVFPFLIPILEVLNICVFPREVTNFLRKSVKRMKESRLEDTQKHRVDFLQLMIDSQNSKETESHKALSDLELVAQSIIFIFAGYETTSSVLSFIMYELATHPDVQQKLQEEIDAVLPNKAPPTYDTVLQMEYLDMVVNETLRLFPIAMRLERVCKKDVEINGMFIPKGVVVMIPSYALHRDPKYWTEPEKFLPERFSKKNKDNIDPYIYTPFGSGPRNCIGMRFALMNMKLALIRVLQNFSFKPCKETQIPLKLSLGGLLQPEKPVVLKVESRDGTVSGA

For the molecule `COc1ncc2cc1NS(=O)(=O)c1cccc(c1)C(=O)NCc1cncc(c1)-c1cnc3ccc-2cn13`, the Ratio IC50 in the series listed under Homo sapiens [1] was found to be 4.1. Also, the EC50 was 0.17 nM in [2], 0.46 nM in [6], 0.14 nM in [16] and 0.84 nM in [18]. The half-life in [3] was 2.59 h. This molecule had a Cmax in series [4] of 1570 ng/mL. Moreover, the Tmax in [5] came out at 0.5 h. In the series on MCF7, this molecule displayed a GI50 of 7 nM. Further, the results for the IC50 (on Cytochrome P450 3A4; against Cytochrome P450 2D6; in series [11]) were > 30000 nM, > 30000 nM and 3.3 nM, respectively. Also, in series [7], the bioavailability worked out at 84.6%. The Ki in [8] was determined as 0.16 nM; in series [12], 0.14 nM; in series [13], 0.27 nM; in series [17], 0.1 nM. Moreover, the Selectivity ratio in the series listed under Homo sapiens [9] was 0.4. In [10], the area under the curve AUC(0-inf) amounted to 4480 ng·h/mL. This molecule had a clearance in series [14] of 31.5 mL/min/kg. For the same molecule, the remaining at 0.25 h, 0.5 µM in series [15] was determined as 100%.

These data come from ChEMBL document CHEMBL4819017 (Eur J Med Chem, 2021).
